Data as given in ChEMBL document CHEMBL3407457, “Microwave-assisted synthesis of certain pyrrolylpyridines, some derived ring systems and their evaluation as anticancer and antioxidant agents” (Eur J Med Chem, 2015).

What was measured:
MDA-MB-231 = test: Growth inhibition of human MDA-MB-231 cells after 48 hrs by sulforhodamine B assay; type: functional; details: MDA-MB-231, 48 h
In short: (§1)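 NCI-60 five-dose screen: cells incubated 48 h with five concentrations (0.01-100 µM), read by sulforhodamine B protein assay. Log concentration-% growth inhibition curves gave GI50 (50% decrease in net growth), TGI (total growth inhibition) and LC50 (net 50% loss of initial cells). 5-FU positive control.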

SNB-75 = test: Growth inhibition of human SNB75 cells after 48 hrs by sulforhodamine B assay; type: functional; details: SNB-75, 48 h; in short: as §1
IGROV-1 = test: Growth inhibition of human IGROV1 cells after 48 hrs by sulforhodamine B assay; type: functional; details: IGROV-1, 48 h; in short: as §1
[1] = Growth inhibition of human EKVX cells after 48 hrs by sulforhodamine B assay; type: functional; in short: as §1
[2] = Growth inhibition of human RPMI8226 cells after 48 hrs by sulforhodamine B assay; type: functional; details: RPMI-8226, 48 h; in short: as §1
HL-60(TB) = test: Growth inhibition of human HL-60(TB) cells after 48 hrs by sulforhodamine B assay; type: functional; details: HL-60, 48 h
In short: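 NCI-60 five-dose screen, HL-60(TB) being one of the leukemia subpanel lines. Cells exposed to five concentrations (0.01-100 µM) for 48 h. GI50 (concentration giving 50% decrease in net cell growth) read from log concentration-% growth inhibition curves; TGI and LC50 also derived. 5-fluorouracil as positive control.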

[3] = Growth inhibition of human SF539 cells after 48 hrs by sulforhodamine B assay; type: functional; details: SF-539, 48 h; in short: as §1
[4] = Growth inhibition of human OVCAR4 cells after 48 hrs by sulforhodamine B assay; type: functional; details: OVCAR-4, 48 h; in short: as §1
[5] = Growth inhibition of human UO31 cells after 48 hrs by sulforhodamine B assay; type: functional; details: UO-31, 48 h; in short: as §1
SN12C = test: Growth inhibition of human SN12C cells after 48 hrs by sulforhodamine B assay; type: functional; in short: as §1
SF-268 = test: Growth inhibition of human SF268 cells after 48 hrs by sulforhodamine B assay; type: functional; details: SF-268, 48 h; in short: as §1
[6] = Growth inhibition of human MOLT4 cells after 48 hrs by sulforhodamine B assay; type: functional; details: MOLT-4, 48 h; in short: as §1
[7] = Growth inhibition of human UACC62 cells after 48 hrs by sulforhodamine B assay; type: functional; details: UACC-62, 48 h; in short: as §1
NCI-H522 = test: Growth inhibition of human NCI-H522 cells after 48 hrs by sulforhodamine B assay; type: functional; details: NCI-H522, 48 h; in short: as §1
NCI-H226 = test: Growth inhibition of human NCI-H226 cells after 48 hrs by sulforhodamine B assay; type: functional; details: NCI-H226, 48 h; in short: as §1
A498 = test: Growth inhibition of human A498 cells after 48 hrs by sulforhodamine B assay; type: functional; details: A498, 48 h; in short: as §1
[8] = Growth inhibition of human BT549 cells after 48 hrs by sulforhodamine B assay; type: functional; details: BT-549, 48 h; in short: as §1
MCF7 = test: Growth inhibition of human MCF7 cells after 48 hrs by sulforhodamine B assay; type: functional; details: MCF7, 48 h; in short: as §1
SR = test: Growth inhibition of human SR cells after 48 hrs by sulforhodamine B assay; type: functional; in short: as §1
DU-145 = test: Growth inhibition of human DU145 cells after 48 hrs by sulforhodamine B assay; type: functional; details: DU-145, 48 h; in short: as §1
[9] = Growth inhibition of human HOP92 cells after 48 hrs by sulforhodamine B assay; type: functional; details: HOP-92, 48 h; in short: as §1
[10] = Growth inhibition of human HCT116 cells after 48 hrs by sulforhodamine B assay; type: functional; details: HCT-116, 48 h; in short: as §1
CCRF-CEM = test: Growth inhibition of human CCRF-CEM cells after 48 hrs by sulforhodamine B assay; type: functional; in short: as §1
HOP-62 = test: Growth inhibition of human HOP62 cells after 48 hrs by sulforhodamine B assay; type: functional; details: HOP-62, 48 h; in short: as §1
[11] = Antioxidant activity assessed as DPPH radical scavenging activity at 10^-3 M incubated for 30 mins by spectrophotometry; type: physicochemical; details: 0.5 h, 1000 µM
In short: (§2)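 Compound at 10^-3 or 10^-4 M mixed with methanolic DPPH (0.1 mL of 1 mM stock; 3 mL total volume), shaken, kept in the dark 30 min at room temperature. Absorbance read at 517 nm. Scavenging (%) = (A_control − A_sample)/A_control × 100, where the control is DPPH in methanol alone. BHT served as reference antioxidant. Triplicate, mean ± SD of three independent experiments.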

[12] = Antioxidant activity assessed as DPPH radical scavenging activity at 10^-4 M incubated for 30 mins by spectrophotometry; type: physicochemical; details: 0.5 h, 100 µM; in short: as §2

Compound | GI50 (MDA-MB-231) | GI50 (SNB-75) | GI50 (IGROV-1) | GI50 [1] | GI50 [2] | GI50 (HL-60(TB)) | GI50 [3] | GI50 [4] | GI50 (SN12C) | GI50 (SF-268) | GI50 [6] | GI50 (NCI-H522) | GI50 (NCI-H226) | GI50 [8] | GI50 (MCF7) | GI50 (SR) | GI50 (DU-145) | GI50 [9] | GI50 [10] | GI50 (HOP-62) | other results
Cn1cccc1-c1cc(-c2cccs2)nc(N)c1C#N | > 100 µM | 45.7 µM | > 100 µM | > 100 µM | > 100 µM | > 100 µM | > 100 µM | 85.1 µM | > 100 µM | > 100 µM | > 100 µM | > 100 µM | > 100 µM | > 100 µM | > 100 µM | 5.37 µM | > 100 µM | > 100 µM | > 100 µM | > 100 µM | GI50 [5]: > 100 µM; GI50 [7]: 87.1 µM; GI50 (A498): > 100 µM; TGI (SR): 67.6 µM; GI50 (CCRF-CEM): > 100 µM
COc1ccc(-c2cc(-c3cccn3C)c(C#N)c(N)n2)cc1OC | 38 µM | 20.9 µM | 95.5 µM | > 100 µM | 38.9 µM | 19.5 µM | 83.2 µM | 40.7 µM | 67.6 µM | 83.2 µM | 46.8 µM | 40.7 µM | > 100 µM | 64.6 µM | 93.3 µM | 56.2 µM | 91.2 µM | 5.13 µM | 89.1 µM | > 100 µM | inhibition (INH) [11]: 33%; TGI (SNB-75): 70.8 µM; GI50 [5]: 97.7 µM; GI50 [7]: 87.1 µM; inhibition (INH) [12]: 19%; GI50 (A498): 83.2 µM; GI50 (CCRF-CEM): 0.01 µM; LC50 (concentration causing net 50% loss of initial cells) (CCRF-CEM): 9.77 µM; TGI (CCRF-CEM): 3.98 µM
Cn1cccc1-c1cc(-c2ccccc2)nc(N)c1C#N | 67.6 µM | 18.6 µM | > 100 µM | 95.5 µM | 53.7 µM | 0.76 µM | 33.9 µM | 46.8 µM | > 100 µM | 79.4 µM | > 100 µM | 61.6 µM | > 100 µM | 60.2 µM | > 100 µM | 35.5 µM | > 100 µM | 0.01 µM | > 100 µM | 81.3 µM | inhibition (INH) [11]: 27%; TGI (SNB-75): 77.6 µM; GI50 [5]: > 100 µM; GI50 [7]: 44.7 µM; inhibition (INH) [12]: 12%; GI50 (A498): 91.2 µM; TGI [9]: 0.05 µM; GI50 (CCRF-CEM): 0.08 µM; LC50 (concentration causing net 50% loss of initial cells) (CCRF-CEM): 3.55 µM; TGI (CCRF-CEM): 0.38 µM
COc1ccc(-c2cc(-c3cccn3C)c(C#N)c(=O)[nH]2)cc1OC | > 100 µM |  |  | 30.9 µM | > 100 µM | > 100 µM | > 100 µM | > 100 µM | > 100 µM | > 100 µM | 22.9 µM | > 100 µM | > 100 µM | 34.7 µM | > 100 µM | 0.48 µM | > 100 µM | 0.05 µM | 91.2 µM | > 100 µM | inhibition (INH) [11]: 31%; inhibition (INH) [12]: 17%; TGI [9]: 9.77 µM
